Laboratory results from ChEMBL document CHEMBL4118065, “Design, synthesis and antimycobacterial activity of novel imidazo[1,2-a]pyridine-3-carboxamide derivatives” (Eur J Med Chem, 2017).
≈ marks a conversion by molar mass, not a printed value.

Legend:
[1] = test system: Mycobacterium tuberculosis; experiment: Antimycobacterial activity against isoniazid/rifampicin-resistant Mycobacterium tuberculosis MTB9160 after 7 days by microplate Alamar blue assay; type: functional; conditions: MTB9160, 168 h
Procedure, shortened: (§1)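 MABA against replicating M. tuberculosis. Cells grown to late log phase (70–100 Klett units) in 7H9 broth with 0.2% glycerol, 0.05% Tween 80 and 10% ADC. They were washed in PBS, filtered (8 µm) and frozen. Twofold compound dilutions received 2×10^5 CFU per well at 37 °C. Tween 80 and Alamar blue were added on day 7, then 16–24 h more. Fluorescence read at 530/590 nm. MIC = lowest concentration giving ≥90% fluorescence reduction versus bacterium-only controls.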

[2] = test system: Mycobacterium tuberculosis; experiment: Antimycobacterial activity against isoniazid/rifampicin-resistant Mycobacterium tuberculosis MTB11168 after 7 days by microplate Alamar blue assay; type: functional; conditions: MTB11168, 168 h; procedure, shortened: as §1

Row | SMILES | MIC90 [1] [µM] | MIC90 [2] [µM]
1 | NNC(=O)c1ccncc1 [ISONIAZID] | > 291 | > 291
2 | Cc1ccc2nc(C)c(C(=O)NCCOc3ccc(Br)cc3)n2c1 | 0.2 (≈ 0.0777 µg/mL) | < 0.041
3 | COc1ccc(NCCNC(=O)c2c(C)nc3ccc(C)cn23)cc1 | 2.64 (≈ 0.893 µg/mL) | 1.47 (≈ 0.497 µg/mL)
4 | Cc1ccc2nc(C)c(C(=O)NCCNc3ccc(C(C)(C)C)cc3)n2c1 | 0.57 (≈ 0.208 µg/mL) | 1.37 (≈ 0.499 µg/mL)
5 | CO[C@H]1/C=C/O[C@@]2(C)Oc3c(C)c(O)c4c(O)c(c(/C=N/N5CCN(C)CC5)c(O)c4c3C2=O)NC(=O)/C(C)=C\C=C\[C@H](C)[C@H](O)[C@@H](C)[C@@H](O)[C@@H](C)[C@H](OC(C)=O)[C@@H]1C [RIFAMPIN] | > 57 | > 57
